ChEMBL document CHEMBL1127046, “Antitumor agents. 3. Synthesis and biological activity of 4 beta-alkyl derivatives containing hydroxy, amino, and amido groups of 4'-O-demethyl-4-desoxypodophyllotoxin as antitumor agents” (J Med Chem, 1993)

Key:
[1] = tested on: L1210; assay: The number of mice survived for 30 days at the dose of 40 (mg/kg/day); assay type: functional, Mus musculus
[2] = tested on: L1210; assay: Antitumor activity in vivo expressed as the percentage increase in life span at the dose of 40 (mg/kg/day); assay type: functional, Mus musculus
[3] = tested on: P388; assay: Cytotoxicity against P388 leukemia; assay type: functional, cell-based; conditions: Mus musculus
[4] = Inhibition of DNA topoisomerase II from rat liver measured as 50% reduction in the amount of minicircle DNA relative to the control
[5] = molecular target: Tubulin (Bos taurus, UniProt Q6B856+Q862L2+Q862F3); assay: Drug concentration needed to produce a 50% reduction of bovine brain tubulin polymerization relative to the control
[6] = tested on: ACHN; assay: Inhibition of growth of renal cancer ACHN cell line; assay type: functional; conditions: Homo sapiens, read-out: ED50 (the source's name)
Method in brief: (§1)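 Human tumour cell lines plated and grown 24 h in a CO2 incubator, then exposed to compound for 96 or 4 h. Cells counted by hemocytometer. IC50 is the concentration giving 50% reduction in cell number versus untreated control.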

[7] = Inhibition of growth of colon carcinoma COLO 2-1 cell line; assay type: functional; conditions: Homo sapiens, read-out: ED50 (the source's name)
Method in brief: (§2)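 Cells were seeded and cultured for 24 h, then exposed to drug for 96 or 4 h. Cells were counted by hemocytometer. IC50 is the concentration giving a 50% reduction in cell number relative to control.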

[8] = tested on: COLO 320DM; assay: Inhibition of growth of colon cancer COLO 320DM cell line; assay type: functional; conditions: Homo sapiens, read-out: ED50 (the source's name); method in brief: as §2
[9] = species: Homo sapiens; assay: Inhibition of growth of hepatoma HLE cell line; assay type: functional; conditions: read-out: ED50 (the source's name); method in brief: as §2
[10] = Inhibition of growth of renal cancer G-402 cell line; assay type: functional; conditions: Homo sapiens, read-out: ED50 (the source's name); method in brief: as §1
[11] = Inhibition of growth of hepatoma HLF cell line; assay type: functional; conditions: Homo sapiens, read-out: ED50 (the source's name); method in brief: as §2
[12] = tested on: Lewis lung carcinoma cell line; assay: Increased life span at the lewis lung dose of 0.77 (mg/kg/day); assay type: functional, Mus musculus
[13] = tested on: Lewis lung carcinoma cell line; assay: Increased life span at the lewis lung dose of 1.3 (mg/kg/day); assay type: functional, Mus musculus
[14] = tested on: Lewis lung carcinoma cell line; assay: Increased life span at the lewis lung dose of 2.3 (mg/kg/day); assay type: functional, Mus musculus
[15] = tested on: Lewis lung carcinoma cell line; assay: Increased life span at the lewis lung dose of 4 (mg/kg/day); assay type: functional, Mus musculus
[16] = tested on: Lewis lung carcinoma cell line; assay: Increased life span at the lewis lung dose of 7 (mg/kg/day); assay type: functional, Mus musculus
[17] = tested on: Lewis lung carcinoma cell line; assay: Mean body weight change after inoculation of 3.2 x 10 e 5 cells iv and administration of compounds iv from days 1-5 at the dose of 0.77 (mg/kg/day); assay type: functional, Mus musculus
Method in brief: (§3)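 Male BDF1 mice (5 weeks) given 3.2 x 10^5 Lewis lung carcinoma cells iv on day 0, then dosed iv on days 1–5. Seven mice per group, 14 controls. Mean body weight change (g) taken from day 0 to day 6.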

[18] = tested on: Lewis lung carcinoma cell line; assay: Mean body weight change after inoculation of 3.2 x 10 e 5 cells iv and administration of compounds iv from days 1-5 at the dose of 1.3 (mg/kg/day); assay type: functional, Mus musculus; method in brief: as §3
[19] = tested on: Lewis lung carcinoma cell line; assay: Mean body weight change after inoculation of 3.2 x 10 e 5 cells iv and administration of compounds iv from days 1-5 at the dose of 2.3 (mg/kg/day); assay type: functional, Mus musculus; method in brief: as §3
[20] = tested on: Lewis lung carcinoma cell line; assay: Mean body weight change after inoculation of 3.2 x 10 e 5 cells iv and administration of compounds iv from days 1-5 at the dose of 4 (mg/kg/day); assay type: functional, Mus musculus; method in brief: as §3
[21] = tested on: Lewis lung carcinoma cell line; assay: Mean body weight change after inoculation of 3.2 x 10 e 5 cells iv and administration of compounds iv from days 1-5 at the dose of 7 (mg/kg/day); assay type: functional, Mus musculus; method in brief: as §3
[22] = tested on: P388; assay: Antitumor activity in vivo expressed as the percentage increase in life span at the P388 dose of 1..3 (mg/kg/day); assay type: functional, Mus musculus
Method in brief: (§4)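 P388 leukaemia, 1 × 10^6 cells given sc to male CDF1 mice (5 weeks old) on day 0. Drug was dosed iv on days 1–5 in saline with 3.5% DMSO and 6.5% Tween 80. Groups had 7 mice; controls had 10. ILS was calculated from mean survival time of treated versus control mice, excluding 30-day survivors.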

[23] = tested on: P388; assay: Antitumor activity in vivo expressed as the percentage increase in life span at the P388 dose of 2.3 (mg/kg/day); assay type: functional, Mus musculus; method in brief: as §4
[24] = tested on: P388; assay: Antitumor activity in vivo expressed as the percentage increase in life span at the P388 dose of 4 (mg/kg/day); assay type: functional, Mus musculus; method in brief: as §4
[25] = Inhibition of growth of lung non-small cell carcinoma PC-7 cell line; assay type: functional; conditions: Homo sapiens, read-out: ED50 (the source's name); method in brief: as §2
[26] = Inhibition of growth of lung small cell carcinoma RERF-LC-MA cell line; assay type: functional; conditions: Homo sapiens; read-out: ED50 (the source's name); method in brief: as §2
[27] = tested on: SBC-3; assay: Inhibition of growth of lung small cell carcinoma SBC-3 cell line; assay type: functional; conditions: Homo sapiens, read-out: ED50 (the source's name); method in brief: as §1
[28] = tested on: Lewis lung carcinoma cell line; assay: Percentage inhibition of tumor growth at the lewis lung dose of 7 (mg/kg/ day); assay type: functional, Mus musculus
Method in brief: (§5)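 Lewis lung carcinoma fragments (2 mm3) implanted sc into male BDF1 mice (5 weeks) on day 0. Compound given iv on days 4–8, in saline or saline with 3.5% DMSO and 6.5% Tween 80. Seven mice per group, 10 controls. Percent inhibition from mean tumour weight versus control on day 17; p<0.05, 0.01 or 0.001 versus control.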

[29] = tested on: Mus musculus; assay: The number of mice survived for 30 days at the dose of 5 (mg/kg/day); assay type: functional
[30] = tested on: A549; assay: Inhibition of growth lung non-small cell carcinoma A-549 cell line; assay type: functional; conditions: Homo sapiens, read-out: ED50 (the source's name); method in brief: as §2
[31] = tested on: Lewis lung carcinoma cell line; assay: Percentage inhibition of tumor growth at the lewis lung dose of 4 (mg/kg/ day); assay type: functional, Mus musculus; method in brief: as §5

COc1cc([C@@H]2c3cc4c(cc3[C@@H](CCN(C)N(C)C)C3COC(=O)[C@@H]32)OCO4)cc(OC)c1O.Cl (stereo partly drawn)
Survivors [1]: 6
ILS max [2]: 74%
IC50 [3]: 0.02 µM
IC50 [4]: 58.3 µM
IC50 [5]: > 100 µM

COc1cc([C@@H]2c3cc4c(cc3[C@@H](CCN(C)CCN3CCCCC3)C3COC(=O)[C@@H]32)OCO4)cc(OC)c1O.Cl.Cl (stereo partly drawn)
EC50 [6]: 2.7 µg/mL
EC50 [7]: 29 µg/mL
EC50 [8]: 3.2 µg/mL
EC50 [9]: 0.36 µg/mL
EC50 [10]: 0.35 µg/mL
EC50 [11]: 4 µg/mL
ILS max [12]: 20%
ILS max [13]: 14%
ILS max [14]: 75%
ILS max [15]: 108%
ILS max [16]: 55%
bwc [17]: 0.7 g
bwc [18]: 0.1 g
bwc [19]: -0.6 g
bwc [20]: -1 g
bwc [21]: -3.5 g
ILS max [22]: 131%
ILS max [23]: 165%
ILS max [24]: 259%
EC50 [25]: 4.4 µg/mL
EC50 [26]: 27 µg/mL
EC50 [27]: 0.54 µg/mL
IC50 [4]: 60.9 µM
IC50 [5]: > 167 µM
Inhibition [28]: 97%
Survivors [29]: 6
EC50 [30]: 1.8 µg/mL
Inhibition [31]: 72%
